Measured values: article PMC7241432 (ACS infectious diseases, 2019)
≈ marks a conversion by molar mass, not a printed value. Like-named read-outs stand apart in the source and are kept apart here.

Tests used:
Mtb strain H37Rv = experiment: microbe, parasite or virus in culture; assay type: cell-based, Mycobacterium tuberculosis; conditions: for MBC: Mycobacterium tuberculosis, H37RV
[1] = Stability / PYR release in cell-free medium; assay type: physicochemical
Method in brief: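 PYR measured colorimetrically: cell-free medium (R or nitrite-containing NR medium) mixed 1:1 with 0.01 M ferric nitrate in 0.1 N sulfuric acid and shaken 5–10 min at room temperature. Fe3+–PYR complex read by absorbance at 600 nm. Concentration taken from a linear sodium-PYR standard curve. Free PYR followed over 24 h (R medium) and 48 h (NR medium).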

[2] = tested on: methicillin-sensitive S. aureus; experiment: Antimicrobial spectrum MIC90, MSSA; assay type: cell-based; conditions: Staphylococcus aureus, 24 h
Mtb [3] = assay type: cell-based, Mycobacterium tuberculosis
BlaC = target: T1, BlaC (Mycobacterium tuberculosis, UniProt P9WKD3); assay type: biochemical; conditions: 100 μM compound, 1 μM BlaC, 10 min
T1 sequence (P9WKD3 35-307): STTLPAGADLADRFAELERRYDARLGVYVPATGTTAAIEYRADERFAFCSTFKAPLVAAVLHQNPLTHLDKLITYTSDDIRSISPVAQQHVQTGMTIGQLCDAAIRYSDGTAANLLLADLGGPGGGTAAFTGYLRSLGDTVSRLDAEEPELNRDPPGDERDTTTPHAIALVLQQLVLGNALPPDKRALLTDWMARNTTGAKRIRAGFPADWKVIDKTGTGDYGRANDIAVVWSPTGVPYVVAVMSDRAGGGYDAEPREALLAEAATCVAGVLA

Mtb [4] = conditions: 14-day exposure of hypoxic Mtb, plus clavulanate; cited from earlier work
[5] = tested on: luxAB (luciferase) containing strain of Mtb H37Rv; assay type: cell-based, Mycobacterium tuberculosis; conditions: hypoxic conditions, control

[O-][n+]1ccccc1S [PYR, pyrithione]
potency relative to cephalosporin 1a (Mtb strain H37Rv): equipotent on a molar basis
MBC (Mtb strain H37Rv; read-out: MBC NR CARA): 1.25 µM (≈ 0.159 µg/mL)
MBC (Mtb strain H37Rv; read-out: MBC NR CARA + 25 μM Clav): 1.25 µM
MBC (Mtb strain H37Rv; read-out: MBC R CARA): 1.25 µM (≈ 0.159 µg/mL)
MBC (Mtb strain H37Rv; read-out: MBC R CARA + 25 μM Clav): 1.25 µM
stability of free PYR in the medium used for NR conditions ([1]; NR medium): largely disappeared over 48 h
stability of free PYR in the medium used for R conditions ([1]; R medium): at least 24 h
MIC90 [2]: 25 µM (≈ 3.18 µg/mL)
reduction of CFU of R Mtb (Mtb [3]): > 5 orders of magnitude
time to reduce CFU of R Mtb by >5 orders of magnitude (Mtb [3]): ≤ 24 h

CC(=O)OCC1=C(C(=O)O)N2C(=O)[C@@H](NC(=O)Cc3cccs3)[C@H]2SC1 [cephalothin]
UV-visible absorption spectrum after incubation with BlaC (BlaC): did not change

C[C@@H](O)[C@H]1C(=O)N2C(C(=O)O)=C(S[C@@H]3CN[C@H](C(=O)N(C)C)C3)[C@H](C)[C@H]12 [meropenem]
reduction in colony-forming units (CFUs) (Mtb [4]): ca. 1 order of magnitude

O=C(O)CSc1cccc[n+]1[O-] [Compound 10, 2-(carboxymethylthio)pyridine-N-oxide]
PYR release in cell-free medium ([1]; Fe3+-PYR complex, absorbance at 600 nm): not released

CO[C@H]1/C=C/O[C@@]2(C)Oc3c(C)c(O)c4c(O)c(c(/C=N/N5CCN(C)CC5)c(O)c4c3C2=O)NC(=O)/C(C)=C\C=C\[C@H](C)[C@H](O)[C@@H](C)[C@@H](O)[C@@H](C)[C@H](OC(C)=O)[C@@H]1C [rifampicin]
activity in LORA [5]: lost activity
